Reference: the EternaBench riboswitch data

Tested on: MS2 coat protein
Assay: apparent Kd, MS2 coat protein; higher = weaker binding; RNA-MaP array
Outline: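 Incubations were done at room temperature with fluorescently labeled MS2 coat protein at 1.5 nM to 3 μM and designed RNAs transcribed on an Illumina sequencing chip from sequenced DNA templates, with or without input ligand. Apparent Kd is the median of binding curves fitted for each cluster. Designs with fewer than 10 measured clusters were excluded.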

[1] = designed as: ON switch for flavin mononucleotide, no ligand
[2] = ligand present: flavin mononucleotide, designed as: ON switch for flavin mononucleotide
[3] = designed as: OFF switch for flavin mononucleotide, no ligand
[4] = ligand present: flavin mononucleotide, designed as: OFF switch for flavin mononucleotide
[5] = designed as: OFF switch for tryptophan, no ligand
[6] = ligand present: tryptophan, designed as: OFF switch for tryptophan
[7] = designed as: ON switch for tryptophan, no ligand
[8] = ligand present: tryptophan, designed as: ON switch for tryptophan

Sequence	apparent Kd [1] [nM]	apparent Kd [2] [nM]	apparent Kd [3] [nM]	apparent Kd [4] [nM]	further results
GUGAACGUCAAAGGAUAUGUCGGAACUGCUAGAACAGAAGGUUGGGAAUCGGAUUGGUUGCACAUGAGGAUCACCCAUGUUGAG	443	264	–	–	–
CGACAGCACAUAGGAUAUCAGCAAGAACUAACAUGAGGAUCACCCAUGUAUGGAUGAACAUAAAAUGAGAAGGAAGGCGAAUUA	22.2	17.9	–	–	–
AGCUAUUUUUGGGAGGAUAUUAUGAGCAGUACAUGAGGAUCACCCAUGUUAGUAAUAUACAUUGGUAAGAAGGCCCAAUCAUAAGG	34.6	25.1	–	–	–
AGCCCACAUGAGGAUCACCCAUGUACUUGGUCCUCAGGAUAUCUAGUUCCAUAUUACAAAAGAGAAGGGAGGAUUG	110	14.6	–	–	–
GGAGUUCUAGGAUAUAAUUCGUGGUACAUGAGGAUCACCCAUGUCGCUGAUGCAUCGCCUUUAGAAGGAGAGAUCU	–	–	9.03	9.49	–
CGGGUAACCGAGAAGGACUUAAGACUACGUUAAGUAGGAUAUCGAUUUGUUACAUGAGGAUCACCCAUGUCUGGUCUUGACCGC	–	–	8.66	9.67	–
CUCGUGUUAGGAUAUGACGUCCCGCGCUCCGUUAACUAAUUUCAGAAGGAACAUGAGGAUCACCCAUGUUGGUG	–	–	150	59.7	–
CGACGAUCAGAAGGAUAUUAAAUCGUCAAUCUCGUGACAUGAGGAUCACCCAUGUAGCCCGUGGUUAAGAAGGUCUUGGUUGUG	–	–	92.4	58	–
GGGUUACACACAUGAGGAUCACCCAUGUUUGCGUGGGCGGGCAGAAGGAGAACCGGAUUACACUUCUAGGAUAUGCAGAUGAUC	23.6	28.2	–	–	–
CAGGUUCGUACAGGAUAUGGUUACAUGAGGAUCACCCAUGUGCGGUGAGCUGAUUAGUGCACAGUCCAGAAGGGUAGGAUAACA	852	684	–	–	–
GCUCGAGGGCAAGGAUAUAGGGAGAAACAACGCCUAGAAGGUGCACACAUGAGGAUCACCCAUGUUUCUCUAUGACGGAUCAUC	–	–	18.1	17.3	–
GGUUCCUCAACGGCCGCCACUUACUGGAUUAGUGGACCUACUUGCAACAUGAGGAUCACCCAUGUAAGGACCGGGUUGCUCCCAA	–	–	–	–	apparent Kd [5]: 68.2 nM; apparent Kd [6]: 79.2 nM
ACCGUAUGGGAGAAGGAACUAUGUUAGACAUGAGGAUCACCCAUGUUCCAGAAUGUAGGGCUCAGUUAGGAUAUCCAAUUCAGA	–	–	11.1	21.8	–
GCGACACUCACGGCCGCCACUGAUUAGCCCAGUAUGGAGCCCACACAUGAGGAUCACCCAUGUCACAGGACCGGGUGGGUCUAUU	–	–	–	–	apparent Kd [7]: 25.8 nM; apparent Kd [8]: 26.8 nM
UAGCAGUUCACAGGAUAUAGUUUGCGAUAAGUUUAUUUAUGAGAGACAUGAGGAUCACCCAUGUACUAGAAGGGUGAGAAAUAA	461	130	–	–	–
AUAGAGGAUAAAGGAUAUGAGGUGAACAUCGAUUCAGAAGGUUAUCAGGAUACAUGAGGAUCACCCAUGUUUCCUUUGCUGUUG	38.5	22.9	–	–	–
GGAUCGCUCUACAUGAGGAUCACCCAUGUGACUGAGCUAGAUAGAAGGAGAUGGCGAAAUACUUUCUAGGAUAUAUUGUAGCUA	–	–	8.05	8.08	–
GUGCACAUGAGGAUCACCCAUGUCUGUGUAUUCCUGCUACCAGAGGAUAUGGCGUGCGUAGCUUACCAGAAGGCUGGUUGUAUC	–	–	30	13.4	–
UAAUCCAACUCGUAAUGACAUGAGGAUCACCCAUGUGAGCGUGAGGAUAUUGUAAGCUAGGAGGUCAAGAAGGCACGCCAGGAG	–	–	9.1	10	–
UGAAUACAUGAGGAUCACCCAUGUUACGACCUCACAGGAUAUCAGAUAAAGGCUCUCAUCUGAGAAGGGUGGCUCC	63.3	38.8	–	–	–
GCCAAGCUCUAAGGAUAUGUUCACACCGGUGAGACAGAAGGUAGUAGUGUACUGCACAUGAGGAUCACCCAUGUAAACGGAUAA	64.2	14.9	–	–	–

Sequence	apparent Kd [1] [nM]	apparent Kd [2] [nM]	apparent Kd [3] [nM]	apparent Kd [4] [nM]	further results
CGAACUAGCUAGAAGGAACAGGCGACUAAAGUGUUAGGAUAUAGGCGUAUGUGCAGACAUGAGGAUCACCCAUGUGUCGAAUUU	–	–	17.8	14.7	–
UUUGCAGUCGAGAAGGCAAACACAUGAGGAUCACCCAUGUAGACGAGGUAUGUUAUUUCGGGAGUUGAGGAUAUCGUGGUAGGU	27.8	13.8	–	–	–
CGAGUCUUAUAGAAGGUAGACAUGAGGAUCACCCAUGUACUGGCAACGAAUAGUCGUAGUACACCUAAGGAUAUAUGGGAUGAG	74.7	52.3	–	–	–
UGCCAGGCACAGAAGGUAGCGUGUCCUCAAGACAUGAGGAUCACCCAUGUGGAAAGAUUAAGACCUAAGGAUAUGUGUAUCACC	–	–	143	93.9	–
UCACUGUUAGGAUAUCUCAUAGCAGUAGGUCAGCUAUUUUGAGAGAAGGAACAUGAGGAUCACCCAUGUAAAUA	–	–	19.6	84.7	–
UGCGACAAGUGAAUACUUUGUUCUAGAGAUACCAGUUCCCGAGUGAACCCUUGGCAGCUCCCAACAUGAGGAUCACCCAUGUAUU	–	–	–	–	apparent Kd (designed as: OFF switch for theophylline, no ligand): 14.5 nM; apparent Kd (ligand present: theophylline, designed as: OFF switch for theophylline): 28.5 nM
GCGAGGAGGCAGAAGGACUAAAACACGCUACAAGUAGGAUAUGCAUCCUGCACACAUGAGGAUCACCCAUGUAGAUCCUAUCGC	–	–	78	151	–
ACUCAUGCAAAGGAUAUAACAGUUACAGACUGAUUAGAAGGUUGGACAUGAGGAUCACCCAUGUACGACGCGGU	–	–	9.13	28.4	–
AUGAGAUGAGGAUAUACUGGGUCCGCAUUAGAAACUUAUCAACAUGAGGAUCACCCAUGUAGAAGGCAUGUGAG	–	–	25.4	83.2	–
CACCUUCGUCAAGGAUAUGCGUAAUGUAUAAUCGCAGAAGGUGACGCGAUCUUCAUAACAUGAGGAUCACCCAUGUGGUGAACU	–	–	436	312	–
UCGGUUUGUGCAGGAUAUGCUUACACCCUAGAGGCAGAAGGGCAUAUCACAUGAGGAUCACCCAUGUACAAUCGUCCAAGGGCA	29.8	23.4	–	–	–
GAACAAUGCCUAGGAUAUCUUACGAUUGAAAACAGAGAAGGAGGGACCGAACAUGAGGAUCACCCAUGUAGAUGUGGGACGUGG	–	–	77.2	84.5	–
UGUUACAUGAGGAUCACCCAUGUCAGAUGGUCUGGCUAUUACAGAAGGAAUAAAGAACGUCGAGAUUAGGAUAUGUGUAGAUGA	40.9	31.8	–	–	–
AGGAAAGAAGAAGGAUAUCAGUUACGGACAUGAGGAUCACCCAUGUACGUAGGGUGAACCCUGAUUGAGAAGGUCUGUGUUUUA	23.1	13.4	–	–	–
CGCCCGUACUCAGGAUAUCGAAGUACGAGCCAAAUUAUGUCGGACAUGAGGAUCACCCAUGUGGGCGAGAAGGGAGAACGUGCG	–	–	29.4	16.4	–
GUUUUGCGAAUAGGAUAUAGUAAUGAUUCAGGAAGCCUGAACAUGAGGAUCACCCAUGUGCCAUCCUAGAAGGAUUCGCACGUG	359	186	–	–	–
UCUAACAUGAGGAUCACCCAUGUACCGUCCCGAGGACCGGUACGGCCGCCACUCGUCUUGCUAAAACUGAAGUGAUCACAAGCCU	–	–	–	–	apparent Kd [7]: 20.2 nM; apparent Kd [8]: 30.8 nM
AUAUCUUCCACGGCCGCCACUGAAUGGUGCCCAAGGUCGAUCGCAGACAUGAGGAUCACCCAUGUCAGGACCGGGUGGUACUACG	–	–	–	–	apparent Kd [5]: 14.7 nM; apparent Kd [6]: 33 nM
AGUCCUCUGUACCCUGAUGCCCUCACUUUACGAGGACCGGUACGGCCGCCACUCGAAUCCCAACAUGAGGAUCACCCAUGUCGAC	–	–	–	–	apparent Kd [5]: 34.8 nM; apparent Kd [6]: 39.7 nM
AAUCGCCGUAAGAAGGCCACAUAAACAUGAGGAUCACCCAUGUACAGGCGACCUUUAUAUAAUGUGGAGGAUAUUAACUGCUUC	–	–	36.2	90.5	–
